Values after ≈ are worked out from the molar mass of the structure shown. Bounds are passed on as bounds.

In general, solubility refers to the dissolved amount per volume that the medium holds.

The test system of data set [1] is Rattus norvegicus. The data set can be described thus: Antiinflammatory activity in rat assessed as reduction of carrageenan-induced oedema in right hind paw at 40 mg/kg, po after 4 hrs post carrageenan-challenge. On the set-up: scale not given: the % may be the effect or the level left. In kind it is functional. Put shortly: (§1)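 Sprague-Dawley or Wistar rats (150-200 g). Carrageenan injected intraplantar; oral treatment with test compound or CMC vehicle. Right hind paw volume measured 4 h after carrageenan and compared with saline- and carrageenan-treated controls.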
(Carrageenan injected into the paw causes an acute inflammation.)

Data set [2] can be described thus: Solubility of the compound in PBS buffer at pH 7.4 by HPLC analysis. Type of data set: physicochemical. The method, boiled down: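 20 mM DMSO stocks diluted 1:100 into 0.01 M PBS pH 7.4 in duplicate wells of a solubility filter plate, shaken 90 min at 300 rpm. Seven-point calibration standards from 1 to 200 μM.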
Data set [3] in a line: Solubility of the compound in simulated gastric fluid without pepsin at pH 1.5 by HPLC analysis. Type of data set: physicochemical. The method, boiled down: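 Compound from 20 mM DMSO stock diluted 1:100 into 0.05 M simulated gastric fluid without pepsin (pH 1.5 with HCl), duplicate wells on a solubility filter plate, shaken 90 min at 300 rpm. Seven-point calibration standards from 1 to 200 μM.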

For data set [4], the system named is Rattus norvegicus. The data set can be described thus: Antiinflammatory activity in rat assessed as reduction of carrageenan-induced paw pressure at 40 mg/kg, po after 60 mins post carrageenan-challenge. Type of data set: functional. On the set-up: scale not given: the % may be the effect or the level left. The method, boiled down:
(§2)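 Rats (Sprague-Dawley or Wistar, 150-200 g) received intraplantar carrageenan 4 h before testing, then oral compound or CMC vehicle. Paw-pressure threshold read before treatment and at 15, 30, 45 and 60 min after treatment, compared with saline and carrageenan controls.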

The subject of data set [5] is Rattus norvegicus. Briefly: Antiinflammatory activity in rat assessed as reduction of carrageenan-induced paw pressure at 40 mg/kg, po after 30 mins post carrageenan-challenge. In kind it is functional. On the set-up: scale not given: the % may be the effect or the level left. Put shortly: as §2
For data set [6], the system named is Rattus norvegicus. Briefly: Antiinflammatory activity in rat assessed as reduction of carrageenan-induced paw pressure at 40 mg/kg, po after 15 mins post carrageenan-challenge. Type of data set: functional. On the set-up: scale not given: the % may be the effect or the level left. Put shortly: as §2
Data set [7] concerns Mus musculus. The data set can be described thus: Analgesic activity in Swiss albino mouse assessed as reduction of acetic acid-induced writhing at 84 nmol/kg, po after 5 mins. In kind it is functional. On the set-up: scale not given: the % may be the effect or the level left. Put shortly: (§3)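 Male Swiss albino mice (23-25 g), standard diet and water ad libitum, 23 ± 1 °C, 12 h light/dark cycle. Test compound given orally; 0.6% acetic acid (10 mL/kg) injected ip. Stretching movements counted for 10 min, beginning 5 min after administration.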

Data set [8] deals with Mus musculus. Briefly: Analgesic activity in Swiss albino mouse assessed as reduction of acetic acid-induced writhing at 40.8 nmol/kg, po after 5 mins. Type of data set: functional. On the set-up: scale not given: the % may be the effect or the level left. The method, boiled down:
as §3

Data set [9] deals with Rattus norvegicus. Briefly: Antiinflammatory activity in rat assessed as reduction of carrageenan-induced paw pressure at 40 mg/kg, po after 45 mins post carrageenan-challenge. Type of data set: functional. On the set-up: scale not given: the % may be the effect or the level left. Put shortly:
as §2

The test system of data set [10] is Mus musculus. Briefly: Analgesic activity in Swiss albino mouse assessed as reduction of acetic acid-induced writhing at 81.6 nmol/kg, po after 5 mins. In kind it is functional. On the set-up: scale not given: the % may be the effect or the level left. The method, boiled down:
as §3
(In general: In writhing tests, fewer writhes than in controls are read as antinociception.)

Data set [11] has as its system Rattus norvegicus. Briefly: Antiinflammatory activity in rat assessed as reduction of carrageenan-induced paw pressure at 20 mg/kg, po after 60 mins post carrageenan-challenge. Type of data set: functional. On the set-up: scale not given: the % may be the effect or the level left. Put shortly: as §2
Data set [12] has as its system Mus musculus. The data set can be described thus: Analgesic activity in Swiss albino mouse assessed as reduction of acetic acid-induced writhing at 42 nmol/kg, po after 5 mins. Type of data set: functional. On the set-up: scale not given: the % may be the effect or the level left. Put shortly: as §3
A further data set has as its system Liver. The data set can be described thus: Induction of nitrite/nitrate production in Wistar rat liver homogenates at 1 mM. Type of data set: functional, tissue-based. To be noted: TDE = time-dependent effect. Put shortly: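 Liver from male Wistar rats (250–350 g), perfused with cold buffer (pH 7.4), homogenized 1:5 w/v. Homogenate in K2HPO4/EDTA buffer pH 7.4 with 1 mM glutathione, NADH and NADPH at 37 °C; compound added from DMSO at 1 mM final. Aliquots at 5-120 min into H2SO4/KI; quantified against sodium nitrite calibration.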

For data set [13], the system named is Mus musculus. The data set can be described thus: Analgesic activity in Swiss albino mouse assessed as reduction of acetic acid-induced writhing at 21 nmol/kg, po after 5 mins. Type of data set: functional. On the set-up: scale not given: the % may be the effect or the level left. The method, boiled down:
as §3

Data set [14] has as its system Rattus norvegicus. The data set can be described thus: Antiinflammatory activity in rat assessed as reduction of carrageenan-induced paw pressure at 20 mg/kg, po after 45 mins post carrageenan-challenge. Type of data set: functional. On the set-up: scale not given: the % may be the effect or the level left. Put shortly:
as §2

The subject of data set [15] is Rattus norvegicus. Briefly: Antiinflammatory activity in rat assessed as reduction of carrageenan-induced paw pressure at 20 mg/kg, po after 15 mins post carrageenan-challenge. Type of data set: functional. On the set-up: scale not given: the % may be the effect or the level left. The method, boiled down:
as §2

Data set [16] concerns Rattus norvegicus. The data set can be described thus: Antiinflammatory activity in rat assessed as reduction of carrageenan-induced oedema in right hind paw at 20 mg/kg, po after 4 hrs post carrageenan-challenge. On the set-up: scale not given: the % may be the effect or the level left. Type of data set: functional. The method, boiled down: as §1
The subject of data set [17] is Rattus norvegicus. The data set can be described thus: Antiinflammatory activity in rat assessed as reduction of carrageenan-induced paw pressure at 20 mg/kg, po after 30 mins post carrageenan-challenge. Type of data set: functional. On the set-up: scale not given: the % may be the effect or the level left. Put shortly: as §2

Take `Cc1c(CC(=O)OCCCO[N+](=O)[O-])cc(-c2ccc(S(C)(=O)=O)cc2)n1-c1cccc(F)c1`: the Activity with Rattus norvegicus [1] is 35%; with Rattus norvegicus [4], 17%; with Rattus norvegicus [5], 41%; with Rattus norvegicus [6], 40%; in the data set on Mus musculus [7], 71.2%; in the data set on Mus musculus [8], 23.3%. Besides, the figures for the Activity in the data set with Rattus norvegicus [9] and in the data set on Mus musculus [10] were 40% and 26.4%, respectively. Further, the values for the solubility in [2] and in [3] were 1.1 µM (≈ 0.54 µg/mL) and below 1 µM, respectively.
For `Cc1c(CC(=O)OCCO[N+](=O)[O-])cc(-c2ccc(S(C)(=O)=O)cc2)n1-c1cccc(F)c1`, the Activity is 10% in the data set on Rattus norvegicus [11]; 48.8% in the data set on Mus musculus [12]; “tde” in the data set with Liver; 30.8% in the data set on Mus musculus [13]; 40% with Rattus norvegicus [1]; 23% in the data set with Rattus norvegicus [4]. Besides, the Activity in the data set on Rattus norvegicus [14] is listed as 29%; in the data set with Rattus norvegicus [5] it was 80%; in the data set on Rattus norvegicus [15] it was 18%; in the data set on Rattus norvegicus [6] it was 50%; with Rattus norvegicus [16], 17%; in the data set on Rattus norvegicus [17] it was 35%. Further, in the data set on Rattus norvegicus [9], the Activity amounted to 60%. The solubility in data set [2] was 1.6 µM (≈ 0.762 µg/mL); in data set [3], below 1 µM.
